Measured values reported in ChEMBL document CHEMBL1833911, “Diastereoselective synthesis and bioactivity of long-chain anti-2-amino-3-alkanols” (Eur J Med Chem, 2011).
The source made the active and inactive calls. No cut-off for these calls is given here.

What was measured:
[1] = Antiproliferative activity against human SHG44 cells after 24 hrs by cell counting kit-8 assay; type: functional, cell-based; settings: SHG-44, 24 h
Summary of the method: (§1)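 SHG-44 glioblastoma cells were maintained in DMEM with 10% FBS and penicillin/streptomycin at 37 °C under 5% CO2. They were seeded at 5000/well in DMEM with 1% FBS and grown overnight, then exposed for 24 h to compound (0.1–100 μM) or 0.1% DMSO vehicle. CCK-8 was added for 2 h at 37 °C and A450 read. Results were from triplicates, expressed as % of vehicle.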

[2] = Growth inhibition of human SHG44 at 10 uM after 24 hrs by cell counting kit-8 assay; type: functional; settings: SHG-44, 24 h, read-out: GI; summary of the method: as §1
Homo sapiens = species on record: Homo sapiens; experiment: Cytotoxicity against human SHG44 at 50 uM after 24 hrs by cell counting kit-8 assay; type: functional; summary of the method: as §1
SHG44 = experiment: Antiproliferative activity against human SHG44 cells at 0.1 to 100 uM after 24 hrs by cell counting kit-8 assay; type: functional, cell-based; summary of the method: as §1

Row | Structure (SMILES) | IC50 [1] | inhibition of growth at 10 µM [2] | Activity (Homo sapiens) | Activity (SHG44)
1 | CCCCCCCCC[C@@H](O)[C@H](C)N | 7.96 µM | 80% | Active | –
2 | CCCCCCCCCCC[C@@H](O)[C@H](C)N [XETOAMINOL C] | 4.5 µM | 100% | Active | –
3 | CCC/C=C\CCCC[C@H](O)[C@@H](C)N | – | – | Active | inactive
4 | CCCCCCCCC[C@H](O)[C@H](N)CO | 4.41 µM | 60% | Active | –
5 | CCCCCCCCC[C@H](O)[C@@H](C)N | – | – | Active | –
6 | CC(C)CCCCCCC[C@H](O)[C@@H](C)N | – | – | Active | inactive
